Published values of several laboratories.
rep main protease: Replicase polyprotein 1ab, main protease (rep, Severe acute respiratory syndrome coronavirus 2, UniProt P0DTD1)

| SMILES | target | assay | setting | measurement | result |
| --- | --- | --- | --- | --- | --- |
| CC(C)(C)NC(=O)[C@@H]1CN(Cc2cccnc2)CCN1C[C@@H](O)C[C@@H](Cc1ccccc1)C(=O)N[C@H]1c2ccccc2C[C@H]1O | rep main protease | enzyme activity, inhibitor, FRET | 100 µM | activity vs control | 100% |
| CC(C)[C@H](NC(=O)OC(C)(C)C)C(=O)N1C[C@@H]2CCC[C@@H]2[C@H]1C(=O)N[C@H](C=O)C[C@@H]1CCNC1=O | rep main protease | thermal stability | 40 µM | ΔTm | 11 °C |
| C=C1CC[C@@H]2[C@](C)(CO)[C@H](O)CC[C@@]2(C)[C@@H]1C/C=C1/C(=O)OC[C@H]1O | rep main protease | enzyme activity, inhibitor | 20 µM | remaining activity | 96% |
| CC(C)C[C@H](NC(=O)OCc1ccccc1)C(=O)N[C@@H](CC(C)C)C(=O)N[C@@H](CC1CCNC1=O)C(=O)C(=O)NC1CC1 (stereo partly shown) | rep main protease | enzyme activity, inhibitor | – | kinact/KI | 90500 M⁻¹ s⁻¹ |
| CCN(C[C@H]1O[C@@H](n2cnc3c(N)ncnc32)[C@H](O)[C@@H]1O)S(=O)(=O)c1ccc(OC)c(C#N)c1 | Replicase polyprotein 1ab, methyltransferase (rep, Severe acute respiratory syndrome coronavirus 2, UniProt P0DTD1) | enzyme activity, inhibitor | 5 µM | remaining activity | 0.1% |
| Cc1ccc2nc(Cl)c(C=Nc3cc(Br)ccn3)cc2c1 | rep main protease | thermal stability | 100 µM | ΔTm | 8 to 12 °C |
| Cn1cc2c(n1)c(=O)n(Cc1ccc(F)cc1)c1nn(Cc3ccccc3)c(=O)n21 | rep main protease | enzyme activity, inhibitor | 20 µM | inhibition | 14.9% |
| CS(=O)(=O)CCNCc1ccc(-c2ccc3ncnc(Nc4ccc(OCc5cccc(F)c5)c(Cl)c4)c3c2)o1 | rep main protease | enzyme activity, inhibitor, FRET | 100 µM | activity vs control | 100% |
| Clc1nc2ccccc2cc1/C=N\c1ccc(Br)nc1 | rep main protease | thermal stability | 100 µM | ΔTm | 8 to 12 °C |
| O=C(Nc1ccccc1)Nn1cnnc1 | rep main protease | enzyme activity, inhibitor | 20 µM | inhibition | -7.8% |
